The source of these data is ChEMBL document CHEMBL1165965, “Synthesis and structure-activity relationships of 1,2,3,4-tetrahydropyrido[2,3-b]pyrazines as potent and selective inhibitors of the anaplastic lymphoma kinase” (Bioorg Med Chem, 2010).

Assay [1] concerns the target Non-receptor tyrosine-protein kinase TYK2 (Homo sapiens) (UniProt P29597). Nature of the assay: Inhibition of TYK2 JH1 catalytic domain at 1 uM. In outline: (§1)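 Single-concentration screen on the Ambit KINOMEscan platform, run against a panel of 250–400 kinases. Per-kinase inhibition was also summarized as S(90), the fraction of kinases inhibited by more than 90%.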

Assay [2] deals with T1, Phosphorylase b kinase gamma catalytic chain, liver/testis isoform (Homo sapiens) (UniProt P15735).
T1 sequence (whole entry): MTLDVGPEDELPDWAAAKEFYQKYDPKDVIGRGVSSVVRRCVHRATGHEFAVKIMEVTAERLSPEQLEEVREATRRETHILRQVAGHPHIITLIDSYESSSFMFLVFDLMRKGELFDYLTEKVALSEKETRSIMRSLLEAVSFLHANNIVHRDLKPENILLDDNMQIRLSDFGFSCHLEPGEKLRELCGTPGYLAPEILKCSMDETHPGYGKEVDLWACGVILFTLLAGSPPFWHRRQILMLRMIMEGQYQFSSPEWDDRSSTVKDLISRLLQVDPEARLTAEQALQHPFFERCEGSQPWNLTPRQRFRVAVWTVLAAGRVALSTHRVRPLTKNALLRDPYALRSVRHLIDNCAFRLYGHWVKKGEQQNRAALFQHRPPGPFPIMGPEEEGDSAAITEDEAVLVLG
As to the kind of experiment: Inhibition of PHKG2 at 1 uM.

Assay [3] concerns the target Wee1-like protein kinase (Homo sapiens) (UniProt P30291). As to the kind of experiment: Inhibition of WEE1 at 1 uM.
In assay [4] the target is T2, Myotonin-protein kinase (Homo sapiens) (UniProt Q09013).
T2 sequence (whole entry): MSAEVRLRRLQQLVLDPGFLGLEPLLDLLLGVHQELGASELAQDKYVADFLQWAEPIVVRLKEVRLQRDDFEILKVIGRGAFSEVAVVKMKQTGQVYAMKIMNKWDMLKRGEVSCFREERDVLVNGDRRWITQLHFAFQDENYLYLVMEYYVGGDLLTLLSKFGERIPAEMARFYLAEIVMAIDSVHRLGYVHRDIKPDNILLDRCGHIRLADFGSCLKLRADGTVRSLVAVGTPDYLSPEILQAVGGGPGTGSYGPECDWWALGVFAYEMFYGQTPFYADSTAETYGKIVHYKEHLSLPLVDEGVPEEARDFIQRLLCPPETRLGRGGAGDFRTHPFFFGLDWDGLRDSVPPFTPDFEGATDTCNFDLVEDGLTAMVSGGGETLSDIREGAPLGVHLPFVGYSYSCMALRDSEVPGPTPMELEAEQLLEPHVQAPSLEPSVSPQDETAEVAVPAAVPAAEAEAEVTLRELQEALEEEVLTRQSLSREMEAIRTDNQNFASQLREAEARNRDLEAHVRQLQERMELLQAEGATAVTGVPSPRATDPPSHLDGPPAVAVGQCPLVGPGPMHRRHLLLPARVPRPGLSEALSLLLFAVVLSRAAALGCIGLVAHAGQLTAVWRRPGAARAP
As to the kind of experiment: Inhibition of DMPK at 1 uM. In outline: (§2)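 Single-concentration screen using Ambit Bioscience KINOMEscan technology across a panel of 250–400 kinases. Per-kinase inhibition from this screen was summarized as S(90), the fraction of kinases inhibited by more than 90%.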

The target in assay [5] is Serine/threonine-protein kinase PRP4 homolog (Homo sapiens) (UniProt Q13523). As to the kind of experiment: Inhibition of PRP4 at 1 uM.
Sequence of Serine/threonine-protein kinase PRP4 homolog (Homo sapiens) (Q13523 whole entry): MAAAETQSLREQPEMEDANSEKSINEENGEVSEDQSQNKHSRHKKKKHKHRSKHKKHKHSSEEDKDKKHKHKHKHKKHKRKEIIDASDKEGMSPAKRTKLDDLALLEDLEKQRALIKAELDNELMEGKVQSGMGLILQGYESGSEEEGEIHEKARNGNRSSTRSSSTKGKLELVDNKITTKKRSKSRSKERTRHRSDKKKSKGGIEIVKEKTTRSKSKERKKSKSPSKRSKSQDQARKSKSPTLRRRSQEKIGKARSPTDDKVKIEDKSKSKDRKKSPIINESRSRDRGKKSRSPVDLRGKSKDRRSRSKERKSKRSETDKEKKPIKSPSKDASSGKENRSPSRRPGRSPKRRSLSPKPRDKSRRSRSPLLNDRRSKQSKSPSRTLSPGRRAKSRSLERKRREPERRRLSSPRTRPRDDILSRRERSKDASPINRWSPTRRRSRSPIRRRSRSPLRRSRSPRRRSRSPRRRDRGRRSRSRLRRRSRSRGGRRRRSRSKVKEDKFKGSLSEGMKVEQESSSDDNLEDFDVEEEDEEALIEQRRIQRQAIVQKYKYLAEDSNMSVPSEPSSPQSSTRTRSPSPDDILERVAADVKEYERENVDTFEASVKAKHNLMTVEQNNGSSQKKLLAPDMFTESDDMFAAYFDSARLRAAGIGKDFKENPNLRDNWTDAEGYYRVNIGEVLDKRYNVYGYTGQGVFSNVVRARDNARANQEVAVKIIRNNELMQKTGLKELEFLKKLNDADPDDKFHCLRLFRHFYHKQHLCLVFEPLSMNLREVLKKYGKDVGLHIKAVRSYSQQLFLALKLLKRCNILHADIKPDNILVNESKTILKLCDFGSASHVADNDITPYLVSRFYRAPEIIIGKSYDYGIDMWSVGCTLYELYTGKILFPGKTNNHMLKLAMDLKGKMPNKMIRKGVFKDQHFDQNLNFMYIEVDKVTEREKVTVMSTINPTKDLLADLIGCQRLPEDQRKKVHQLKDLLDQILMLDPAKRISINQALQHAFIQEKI
Assay [6] addresses T3, Ephrin type-A receptor 6 (Homo sapiens) (UniProt Q9UF33).
T3 sequence (whole entry): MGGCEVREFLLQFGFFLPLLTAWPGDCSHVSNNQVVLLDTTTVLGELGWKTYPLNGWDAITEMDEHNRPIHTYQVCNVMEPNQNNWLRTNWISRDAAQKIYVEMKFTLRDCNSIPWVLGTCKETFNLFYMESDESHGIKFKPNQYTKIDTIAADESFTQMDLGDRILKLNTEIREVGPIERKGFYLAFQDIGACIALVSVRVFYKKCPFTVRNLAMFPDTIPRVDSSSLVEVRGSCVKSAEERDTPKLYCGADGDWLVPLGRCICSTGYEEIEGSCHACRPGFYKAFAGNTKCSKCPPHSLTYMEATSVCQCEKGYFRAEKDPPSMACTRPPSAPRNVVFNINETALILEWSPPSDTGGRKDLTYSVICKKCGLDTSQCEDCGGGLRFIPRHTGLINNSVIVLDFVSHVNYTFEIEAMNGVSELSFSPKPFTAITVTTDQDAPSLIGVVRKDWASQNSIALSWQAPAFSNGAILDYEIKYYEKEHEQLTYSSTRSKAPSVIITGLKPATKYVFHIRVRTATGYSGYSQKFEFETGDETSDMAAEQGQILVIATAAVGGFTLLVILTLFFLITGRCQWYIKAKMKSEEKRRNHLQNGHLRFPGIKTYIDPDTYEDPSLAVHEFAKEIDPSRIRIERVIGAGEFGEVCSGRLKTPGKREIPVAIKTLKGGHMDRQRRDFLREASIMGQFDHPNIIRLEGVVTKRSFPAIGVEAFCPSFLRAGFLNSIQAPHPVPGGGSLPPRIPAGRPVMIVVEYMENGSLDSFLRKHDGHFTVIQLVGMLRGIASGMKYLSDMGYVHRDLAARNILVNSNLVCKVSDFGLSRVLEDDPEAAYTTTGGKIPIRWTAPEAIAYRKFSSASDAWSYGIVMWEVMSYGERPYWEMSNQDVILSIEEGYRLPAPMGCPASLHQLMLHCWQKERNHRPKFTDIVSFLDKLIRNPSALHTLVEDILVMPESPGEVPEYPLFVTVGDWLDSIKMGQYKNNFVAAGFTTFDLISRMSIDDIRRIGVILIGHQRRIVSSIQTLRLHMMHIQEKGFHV
As to the kind of experiment: Inhibition of EPHA6 at 1 uM. The essentials: as §2

In assay [7] the target is Vascular endothelial growth factor receptor 3 (Homo sapiens) (UniProt P35916). As to the kind of experiment: Inhibition of FLT4 at 1 uM. In outline: as §1
Sequence of Vascular endothelial growth factor receptor 3 (Homo sapiens) (P35916 whole entry): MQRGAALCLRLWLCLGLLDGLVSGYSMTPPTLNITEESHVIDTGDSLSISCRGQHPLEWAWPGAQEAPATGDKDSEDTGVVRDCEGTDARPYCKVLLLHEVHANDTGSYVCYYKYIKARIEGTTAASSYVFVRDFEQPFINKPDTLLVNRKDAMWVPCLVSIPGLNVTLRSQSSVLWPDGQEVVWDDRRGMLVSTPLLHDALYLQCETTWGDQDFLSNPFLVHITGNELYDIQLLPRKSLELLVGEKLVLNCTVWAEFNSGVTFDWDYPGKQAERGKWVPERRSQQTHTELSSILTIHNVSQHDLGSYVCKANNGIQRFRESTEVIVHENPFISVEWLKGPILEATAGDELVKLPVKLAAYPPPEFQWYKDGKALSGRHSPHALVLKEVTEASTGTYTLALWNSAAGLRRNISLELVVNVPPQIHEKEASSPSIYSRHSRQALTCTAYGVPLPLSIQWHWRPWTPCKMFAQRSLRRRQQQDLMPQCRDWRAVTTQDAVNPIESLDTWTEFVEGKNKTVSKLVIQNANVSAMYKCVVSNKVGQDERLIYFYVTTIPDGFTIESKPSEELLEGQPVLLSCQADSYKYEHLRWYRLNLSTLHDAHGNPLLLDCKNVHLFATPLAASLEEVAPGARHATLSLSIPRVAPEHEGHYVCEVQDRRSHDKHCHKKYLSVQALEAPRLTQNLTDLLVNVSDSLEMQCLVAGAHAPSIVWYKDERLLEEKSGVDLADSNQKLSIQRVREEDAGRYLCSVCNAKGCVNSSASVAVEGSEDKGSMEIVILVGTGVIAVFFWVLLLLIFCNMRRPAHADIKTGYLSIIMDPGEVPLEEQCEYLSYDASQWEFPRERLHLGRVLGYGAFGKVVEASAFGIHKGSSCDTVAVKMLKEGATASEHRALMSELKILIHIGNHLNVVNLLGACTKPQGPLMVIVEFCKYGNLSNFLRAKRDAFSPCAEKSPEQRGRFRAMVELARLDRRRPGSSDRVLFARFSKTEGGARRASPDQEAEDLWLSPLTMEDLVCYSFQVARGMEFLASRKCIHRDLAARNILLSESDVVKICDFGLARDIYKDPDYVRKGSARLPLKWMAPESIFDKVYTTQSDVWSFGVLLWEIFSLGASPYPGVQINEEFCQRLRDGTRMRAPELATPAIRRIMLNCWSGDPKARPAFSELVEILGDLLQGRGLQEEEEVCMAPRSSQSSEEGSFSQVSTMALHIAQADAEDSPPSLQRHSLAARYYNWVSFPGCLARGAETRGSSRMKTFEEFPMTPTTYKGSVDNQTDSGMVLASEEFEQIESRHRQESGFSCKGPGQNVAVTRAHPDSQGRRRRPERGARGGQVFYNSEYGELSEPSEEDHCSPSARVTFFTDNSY
Assay [8] concerns the target Mitogen-activated protein kinase 6 (Homo sapiens) (UniProt Q16659). Nature of the assay: Inhibition of ERK3 at 1 uM.

Broadly, the inhibition is the drop in the measured response relative to a control, in per cent. Low readings indicate a response near the control, high ones a response far below the control.

Sequence of Non-receptor tyrosine-protein kinase TYK2 (Homo sapiens) (P29597 whole entry, the tested form may be a part): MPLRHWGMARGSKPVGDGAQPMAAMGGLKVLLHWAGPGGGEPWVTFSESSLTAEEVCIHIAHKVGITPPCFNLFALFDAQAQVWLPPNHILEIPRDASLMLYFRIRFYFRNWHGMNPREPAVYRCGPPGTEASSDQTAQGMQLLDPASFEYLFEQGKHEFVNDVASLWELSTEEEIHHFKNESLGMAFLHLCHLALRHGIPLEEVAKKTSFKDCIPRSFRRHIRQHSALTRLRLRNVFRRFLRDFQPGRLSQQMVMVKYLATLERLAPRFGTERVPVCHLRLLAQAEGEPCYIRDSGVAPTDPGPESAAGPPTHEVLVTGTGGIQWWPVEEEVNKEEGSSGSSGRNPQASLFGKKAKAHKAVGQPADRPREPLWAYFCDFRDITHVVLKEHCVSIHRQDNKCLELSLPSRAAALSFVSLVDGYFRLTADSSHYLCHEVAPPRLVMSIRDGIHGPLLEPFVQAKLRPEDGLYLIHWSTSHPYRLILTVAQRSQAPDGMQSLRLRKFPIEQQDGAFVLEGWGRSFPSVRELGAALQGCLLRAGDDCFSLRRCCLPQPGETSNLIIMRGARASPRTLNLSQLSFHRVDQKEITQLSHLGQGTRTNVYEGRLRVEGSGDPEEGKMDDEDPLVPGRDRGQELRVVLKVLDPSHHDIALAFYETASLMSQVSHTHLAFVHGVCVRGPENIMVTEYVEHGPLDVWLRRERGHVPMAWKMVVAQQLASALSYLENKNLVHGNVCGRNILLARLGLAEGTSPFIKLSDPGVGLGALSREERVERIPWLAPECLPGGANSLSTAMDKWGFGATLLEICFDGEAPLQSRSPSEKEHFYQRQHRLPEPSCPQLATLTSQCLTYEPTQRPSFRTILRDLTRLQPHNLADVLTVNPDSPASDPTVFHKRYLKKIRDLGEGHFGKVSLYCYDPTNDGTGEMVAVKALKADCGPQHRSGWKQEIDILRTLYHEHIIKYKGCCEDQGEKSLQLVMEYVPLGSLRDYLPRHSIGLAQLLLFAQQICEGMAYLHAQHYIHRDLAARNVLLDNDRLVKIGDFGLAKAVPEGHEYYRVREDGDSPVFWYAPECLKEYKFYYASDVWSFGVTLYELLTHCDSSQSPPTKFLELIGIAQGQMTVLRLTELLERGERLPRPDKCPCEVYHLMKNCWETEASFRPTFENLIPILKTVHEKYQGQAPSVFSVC
Sequence of Mitogen-activated protein kinase 6 (Homo sapiens) (Q16659 whole entry): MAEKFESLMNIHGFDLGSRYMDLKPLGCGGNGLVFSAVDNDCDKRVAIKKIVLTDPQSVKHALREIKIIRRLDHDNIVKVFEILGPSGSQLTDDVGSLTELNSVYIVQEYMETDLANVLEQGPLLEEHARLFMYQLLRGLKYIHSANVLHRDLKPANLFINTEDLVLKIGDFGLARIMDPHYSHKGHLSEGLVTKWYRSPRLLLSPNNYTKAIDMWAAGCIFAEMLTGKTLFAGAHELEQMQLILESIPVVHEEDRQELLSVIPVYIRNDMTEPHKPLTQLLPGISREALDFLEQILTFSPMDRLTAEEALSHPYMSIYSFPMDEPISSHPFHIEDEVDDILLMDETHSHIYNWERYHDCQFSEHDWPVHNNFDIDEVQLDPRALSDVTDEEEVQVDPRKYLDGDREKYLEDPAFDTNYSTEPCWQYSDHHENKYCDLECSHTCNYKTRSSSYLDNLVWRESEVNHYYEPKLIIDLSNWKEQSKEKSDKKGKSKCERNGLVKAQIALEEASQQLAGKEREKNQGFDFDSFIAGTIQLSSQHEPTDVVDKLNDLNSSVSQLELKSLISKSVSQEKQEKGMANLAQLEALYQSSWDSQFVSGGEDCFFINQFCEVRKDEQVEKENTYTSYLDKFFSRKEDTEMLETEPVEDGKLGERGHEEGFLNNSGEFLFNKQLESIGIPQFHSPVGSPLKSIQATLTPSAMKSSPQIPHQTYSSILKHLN
Sequence of Wee1-like protein kinase (Homo sapiens) (P30291 whole entry, looked up): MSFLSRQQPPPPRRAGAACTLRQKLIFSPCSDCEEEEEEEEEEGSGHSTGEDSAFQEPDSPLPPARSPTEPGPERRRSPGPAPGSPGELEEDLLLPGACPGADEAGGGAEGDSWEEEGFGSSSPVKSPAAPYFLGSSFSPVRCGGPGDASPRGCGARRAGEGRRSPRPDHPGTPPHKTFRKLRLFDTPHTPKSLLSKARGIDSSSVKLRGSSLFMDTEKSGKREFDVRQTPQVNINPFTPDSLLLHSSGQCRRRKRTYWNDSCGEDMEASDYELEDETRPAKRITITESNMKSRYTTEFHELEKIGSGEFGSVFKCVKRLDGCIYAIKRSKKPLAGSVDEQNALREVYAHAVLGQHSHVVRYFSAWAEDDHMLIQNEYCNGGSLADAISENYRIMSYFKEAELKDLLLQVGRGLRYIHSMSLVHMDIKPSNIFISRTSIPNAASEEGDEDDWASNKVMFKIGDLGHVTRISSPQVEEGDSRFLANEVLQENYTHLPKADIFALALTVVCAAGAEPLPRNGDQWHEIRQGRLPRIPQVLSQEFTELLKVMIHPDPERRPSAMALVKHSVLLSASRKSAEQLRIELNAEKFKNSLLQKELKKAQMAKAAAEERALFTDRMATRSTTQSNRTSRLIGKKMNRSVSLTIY

Regarding `FC(F)(F)c1ccc(Cl)cc1CN1CCNc2ncc(-c3ccnc(N4CCNCC4)c3)cc21`, the inhibition is 72% in assay [1]; < 50% in assay [2]; < 50% in assay [3]; < 50% in assay [4]; < 50% in assay [5]; < 50% in assay [6]. For the same compound, the inhibition in assay [7] and in assay [8] was < 50% throughout.
As to `CN1CCN(c2ccc(-c3cnc4c(c3)N(Cc3cc(F)ccc3F)CCN4)cn2)CC1`, the inhibition in assay [1], in assay [2], in assay [3], in assay [4], in assay [5] and in assay [6] was < 50% in each case. Further, the inhibition in assay [7] and in assay [8] was < 50% each time.
Consider `CN1CCN(c2ccc(-c3cnc4c(c3)N(Cc3cc(Cl)ccc3Cl)CCN4)cn2)CC1`, for which the inhibition in assay [1], in assay [2], in assay [3], in assay [4], in assay [5] and in assay [6] was < 50% in each case. Further, the inhibition in assay [7] and in assay [8] was < 50% throughout.
As for `O=C(O)c1ccc(-c2cnc3c(c2)N(Cc2cc(Cl)ccc2C(F)(F)F)CCN3)cc1`, the inhibition in assay [1], in assay [2], in assay [4], in assay [6] and in assay [7] was < 50% in each case.
Take `CN1CCN(c2ccc(-c3cnc4c(c3)N(Cc3cc(Cl)ccc3C(F)(F)F)CCN4)cn2)CC1`: the inhibition in assay [1] was 79%; in assay [2], < 50%; in assay [3] it was < 50%; in assay [4], < 50%; in assay [5], < 50%; in assay [6] it was < 50%. Besides, the inhibition in assay [7] and in assay [8] was < 50% each time.
On to `COC1CCN(C(=O)c2ccc(-c3cnc4c(c3)N(Cc3cc(Cl)ccc3C(F)(F)F)CCN4)cc2)CC1`, for which the inhibition in assay [1], in assay [2], in assay [4], in assay [6] and in assay [7] was < 50% each time.
`O=C(c1ccc(-c2cnc3c(c2)N(Cc2cc(Cl)ccc2C(F)(F)F)CCN3)cc1)N1CCC(N2CCCC2)CC1`: the inhibition in assay [1] is < 50%; in assay [2] it was < 50%; in assay [4], < 50%; in assay [6], < 50%; in assay [7], 84.5%.
Take `CN1CCN(c2ccc(-c3cnc4c(c3)N(Cc3c(F)ccc(F)c3Cl)CCN4)cn2)CC1`: the inhibition in assay [1], in assay [2], in assay [3], in assay [4], in assay [5] and in assay [6] was < 50% in each case. For the same compound, the inhibition in assay [7] and in assay [8] was < 50% throughout.
Regarding `O=C(c1ccc(-c2cnc3c(c2)N(Cc2cc(Cl)ccc2C(F)(F)F)CCN3)cc1)N1CCCCC1`, the inhibition in assay [1], in assay [2], in assay [4], in assay [6] and in assay [7] was < 50% in each case.
On to `CC(=O)N1CCN(c2cc(-c3cnc4c(c3)N(Cc3cc(Cl)ccc3C(F)(F)F)CCN4)ccn2)CC1`, for which the inhibition is 72% in assay [1]; < 50% in assay [2]; < 50% in assay [3]; < 50% in assay [4]; < 50% in assay [5]; < 50% in assay [6]. Also, the inhibition in assay [7] and in assay [8] was < 50% throughout.
